This is an account of results in ChEMBL document CHEMBL3784968, “Synthesis and mechanistic aspects of 2-anilinonicotinyl-pyrazolo[1,5-a]pyrimidine conjugates that regulate cell proliferation in MCF-7 cells via estrogen signaling” (2016).

The source made the active and inactive calls. No cut-off for these calls is given here.

Assay [1] relates to MCF7. The experiment in a line: Cell cycle arrest in human MCF7 cells assessed as accumulation at G2/M phase at 16 uM after 48 hrs (reference value: 25%). The format is functional. Put shortly: (§1)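 MCF-7 breast cancer cells exposed 48 h to 4, 8, 16 or 32 µM; doxorubicin as positive control. Cell cycle phase distribution (G0, G1, S, G2/M) read as percentage of cells; G0 fraction taken as apoptotic cells.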

The subject of assay [2] is MCF7. The experiment in a line: Down regulation of cyclin D expression in human MCF7 cells at 1 uM after 24 hrs by Western blot analysis. The format is functional, cell-based. In general terms: In western blotting, separated proteins are transferred to a membrane and probed.
In assay [3] the test system is MCF7. As to the kind of experiment: Cell cycle arrest in human MCF7 cells assessed as accumulation at G1 phase at 4 uM after 48 hrs (reference value: 63%). The format is functional. Put shortly:
as §1

Assay [4] can be described thus: Cytotoxicity against human IMR32 cells assessed as cell viability after 24 to 48 hrs by MTT assay. The format is functional, IMR-32. Put shortly: (§2)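 MTT viability assay in SiHa, HeLa (cervical), MCF-7 (breast) and IMR-32 (neuroblastoma) cells, treated with conjugates over 0.25 to 8 µM for 48 h.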
(In general: Tetrazolium dyes change colour on reduction, which living cells bring about.)

Assay [5] relates to MCF7. As to the kind of experiment: Down regulation of ER alpha expression in human MCF7 cells at 4 uM after 24 hrs by luciferase reporter gene assay. The format is functional, cell-based. In short, it runs like this:
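MCF-7 cells first transfected with ERα construct for 48 h, then compound exposure at 4 µM for 24 h; luciferase-based read-out; etoposide and doxorubicin run as standards.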
Background: Reporter assays use an easily measured gene product as a stand-in for the process of interest.

Assay [6] has as its system MCF7. The experiment in a line: Cell cycle arrest in human MCF7 cells assessed as accumulation at G1 phase at 32 uM after 48 hrs (reference value: 63%). The format is functional. In short, it runs like this:
as §1

In assay [7] the test system is MCF7. As to the kind of experiment: Cell cycle arrest in human MCF7 cells assessed as accumulation at G2/M phase at 8 uM after 48 hrs (reference value: 25%). In kind it is functional. Put shortly:
as §1

Assay [8] relates to MCF7. The experiment in a line: Cell cycle arrest in human MCF7 cells assessed as accumulation at G0 phase at 16 uM after 48 hrs (reference value: 3%). In kind it is functional. Put shortly:
as §1

The test system of assay [9] is MCF7. The experiment in a line: Cell cycle arrest in human MCF7 cells assessed as accumulation at S phase at 4 uM after 48 hrs (reference value: 9%). The format is functional. In short, it runs like this:
as §1

In assay [10] the test system is MCF7. The experiment in a line: Cell cycle arrest in human MCF7 cells assessed as accumulation at G0 phase at 32 uM after 48 hrs (reference value: 3%). The format is functional. In short, it runs like this: as §1
Assay [11] has as its system MCF7. The experiment in a line: Cytotoxicity against human MCF7 cells assessed as cell viability after 24 to 48 hrs by MTT assay. The format is functional. Put shortly:
as §2

The test system of assay [12] is MCF7. As to the kind of experiment: Cell cycle arrest in human MCF7 cells assessed as accumulation at G1 phase at 8 uM after 48 hrs (reference value: 63%). In kind it is functional. In short, it runs like this: as §1
The subject of assay [13] is MCF7. As to the kind of experiment: Down regulation of survivin expression in human MCF7 cells at 1 uM after 24 hrs by Western blot analysis. In kind it is functional, cell-based.
Assay [14] deals with MCF7. As to the kind of experiment: Cell cycle arrest in human MCF7 cells assessed as accumulation at G1 phase at 16 uM after 48 hrs (reference value: 63%). The format is functional. Put shortly: as §1
In assay [15] the test system is MCF7. As to the kind of experiment: Cell cycle arrest in human MCF7 cells assessed as accumulation at G2/M phase at 32 uM after 48 hrs (reference value: 25%). In kind it is functional. Put shortly:
as §1

For assay [16], the system named is MCF7. As to the kind of experiment: Down regulation of Bcl-2 expression in human MCF7 cells at 1 uM after 24 hrs by Western blot analysis. In kind it is functional, cell-based.
Assay [17] has as its system MCF7. As to the kind of experiment: Cell cycle arrest in human MCF7 cells assessed as accumulation at G2/M phase at 4 uM after 48 hrs (reference value: 25%). The format is functional. In short, it runs like this:
as §1

Another assay deals with SiHa. The experiment in a line: Cytotoxicity against human SiHa cells assessed as cell viability after 24 to 48 hrs by MTT assay. In kind it is functional. Put shortly:
as §2

In assay [18] the test system is MCF7. The experiment in a line: Cell cycle arrest in human MCF7 cells assessed as accumulation at S phase at 32 uM after 48 hrs (reference value: 9%). The format is functional. Put shortly:
as §1

In assay [19] the test system is MCF7. As to the kind of experiment: Cell cycle arrest in human MCF7 cells assessed as accumulation at G0 phase at 8 uM after 48 hrs (reference value: 3%). In kind it is functional. In short, it runs like this: as §1
Assay [20] concerns MCF7. The experiment in a line: Cell cycle arrest in human MCF7 cells assessed as accumulation at G0 phase at 4 uM after 48 hrs (reference value: 3%). The format is functional. Put shortly:
as §1

Assay [21] has as its system MCF7. The experiment in a line: Cell cycle arrest in human MCF7 cells assessed as accumulation at S phase at 16 uM after 48 hrs (reference value: 9%). The format is functional. In short, it runs like this: as §1
Assay [22] deals with MCF7. The experiment in a line: Cell cycle arrest in human MCF7 cells assessed as accumulation at S phase at 8 uM after 48 hrs (reference value: 9%). The format is functional. Put shortly:
as §1

A further assay deals with HeLa. As to the kind of experiment: Cytotoxicity against human HeLa cells assessed as cell viability after 24 to 48 hrs by MTT assay. The format is functional. Put shortly: as §2

With `COc1ccc(-c2cc(C(=O)N3CCN(C(=O)c4cccnc4Nc4ccccc4)CC3)nc3cc(-c4ccccc4)nn23)cc1`, the Activity was 25% in the assay with MCF7 [1]; 52% in the assay with MCF7 [3]; 4.75 µM in assay [4]; 38% in the assay on MCF7 [6]; 32% in the assay on MCF7 [7]; 4% in the assay with MCF7 [8]. The Activity is 9% in the assay with MCF7 [9]; 13% in the assay on MCF7 [10]; 2.16 µM in the assay on MCF7 [11]; 57% with MCF7 [12]; 64% in the assay with MCF7 [14]; 39% in the assay on MCF7 [15]. Further, the Activity in the assay on MCF7 [17] was found to be 37%; in the assay with SiHa it was 3.33 µM; with MCF7 [18], 10%; in the assay on MCF7 [19] it was 2%; with MCF7 [20], 1%; in the assay on MCF7 [21], 7%. For the same molecule, the Activity in the assay on MCF7 [22] worked out at 9%; with HeLa, 2.43 µM. The outcome in the assay with MCF7 [2], with MCF7 [5], in the assay on MCF7 [13] and with MCF7 [16] was Active.

For `O=C(c1cc(-c2ccc(F)cc2)n2nc(-c3ccccc3)cc2n1)N1CCN(C(=O)c2cccnc2Nc2ccccc2)CC1`, the Activity worked out at 28% in the assay on MCF7 [1]; 52% with MCF7 [3]; 4.65 µM in assay [4]; 44% in the assay with MCF7 [6]; 33% in the assay with MCF7 [7]; 5% in the assay with MCF7 [8]. Further, the Activity in the assay with MCF7 [9] was found to be 8%; in the assay on MCF7 [10], 9%; in the assay on MCF7 [11], 1.79 µM; in the assay on MCF7 [12], 54%; with MCF7 [14], 58%; with MCF7 [15], 39%. In addition, the Activity with MCF7 [17] was 38%; with SiHa it was 2.65 µM; in the assay with MCF7 [18] it was 9%; in the assay on MCF7 [19] it was 2%; in the assay with MCF7 [20], 1%; in the assay with MCF7 [21], 8%. Besides, the figures for the Activity in the assay on MCF7 [22] and in the assay on HeLa were 10% and 2.29 µM, respectively. Besides, the outcome in the assay with MCF7 [2], with MCF7 [5], in the assay with MCF7 [13] and with MCF7 [16] was Active.
